These results are taken from ChEMBL document CHEMBL5252514, “Conopeptide-Derived κ-Opioid Agonists (Conorphins): Potent, Selective, and Metabolic Stable Dynorphin A Mimetics with Antinociceptive Properties” (J Med Chem, 2016).

The target in this test is Kappa-type opioid receptor (Homo sapiens, UniProt P41145). The test can be described thus: Displacement of [3H]U69593 from human kappa opioid receptor expressed in CHO-K1 cells incubated for 1 hr by 1450 microbeta scintillation counter analysis. The format is cell-based. Summed up:
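Membranes from transiently KOR-transfected CHO-K1 cells (~2 µg/well) used in SPA with 3H-U69,593 (1 nM). Competitor ranged 1 pM–10 µM in 50 mM Tris-HCl pH 7.4, 5 mM MgCl2, 0.1% BSA. Incubated 1 h at room temperature with shaking. Nonspecific binding defined with 10 µM dynorphin A. Sigmoidal dose-response fit; at least three independent experiments in triplicate.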

Structures are written as SMILES. Where a SMILES comes first, the peptide text is derived from it.

As usually defined, the Ki is a dissociation constant, usually derived from enzyme kinetics or from competition with a known ligand. A higher Ki goes with weaker binding.

Kappa-type opioid receptor, sequence (P41145 whole entry): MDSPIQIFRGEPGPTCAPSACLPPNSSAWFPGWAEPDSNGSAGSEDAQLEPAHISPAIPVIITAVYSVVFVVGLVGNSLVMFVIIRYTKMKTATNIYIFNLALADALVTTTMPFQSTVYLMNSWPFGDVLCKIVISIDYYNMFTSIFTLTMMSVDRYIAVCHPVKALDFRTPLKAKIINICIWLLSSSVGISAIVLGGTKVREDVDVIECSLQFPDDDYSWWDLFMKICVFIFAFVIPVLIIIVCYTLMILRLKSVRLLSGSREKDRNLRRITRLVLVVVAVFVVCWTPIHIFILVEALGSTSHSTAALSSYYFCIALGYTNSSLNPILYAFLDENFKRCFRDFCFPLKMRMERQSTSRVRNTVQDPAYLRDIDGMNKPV

The compound `N=C(N)NCCC[C@@H](NC(=O)[C@@H](CCCNC(=N)N)NC(=O)[C@@H]1CCCN1C(=O)c1ccccc1)C(=O)N[C@@H](CC(N)=O)C(=O)N[C@@H](CC1CCCCC1)C(=O)N[C@H]1CSSC[C@@H](C(N)=O)NC1=O` had a Ki of 0.61 nM.

In the case of `N=C(N)NCCC[C@@H](NC(=O)[C@@H](CCCNC(=N)N)NC(=O)[C@@H]1CCCN1C(=O)c1ccccc1)C(=O)N[C@@H](CCC(N)=O)C(=O)N[C@@H](CC1CCCCC1)C(=O)N[C@H]1CSSCCN(CC(N)=O)C1=O`, the Ki stood at 465 nM.

Compound `CC(C)[C@H](NC(=O)[C@H](CCC(N)=O)NC(=O)[C@H](CCCNC(=N)N)NC(=O)[C@H](CCCNC(=N)N)NC(=O)[C@@H]1CSSC[C@H](NC(=O)[C@@H](N)CC(N)=O)C(=O)N1)C(=O)N[C@H]1CSSC[C@@H](C(N)=O)NC1=O` (HELM PEPTIDE1{N.C.C.R.R.Q.V.C.C.[am]}$PEPTIDE1,PEPTIDE1,2:R3-3:R3|PEPTIDE1,PEPTIDE1,8:R3-9:R3$$$V2.0) registered a Ki of 664 nM.

As to `N=C(N)NCCC[C@@H](NC(=O)[C@@H](CCCNC(=N)N)NC(=O)[C@@H]1CCCN1C(=O)c1ccccc1)C(=O)N[C@@H](CCC(N)=O)C(=O)N[C@@H](CC1CCCCC1)C(=O)N[C@H]1CSCSC[C@@H](C(N)=O)NC1=O`, the Ki turned out to be 15.8 nM.

In turn, `N=C(N)NCCC[C@@H](NC(=O)[C@@H](CCCNC(=N)N)NC(=O)[C@@H]1CCCN1C(=O)c1ccccc1)C(=O)N[C@@H](CC1CCCCC1)C(=O)N[C@H]1CSSCC(C(N)=O)NC1=O` (single isomer, unassigned) registered a Ki of 60 nM.

`N=C(N)NCCC[C@@H](NC(=O)[C@@H](CCCNC(=N)N)NC(=O)[C@@H]1CCCN1C(=O)c1ccccc1)C(=O)N[C@@H](CCC(N)=O)C(=O)N[C@@H](CC1CCCCC1)C(=O)N1CCSSC[C@@H](C(N)=O)NC(=O)C1` gave a Ki of 199 nM.

`CC[C@H](C)[C@H](NC(=O)[C@H](CCC(N)=O)NC(=O)[C@H](C)NC(=O)[C@H](CCCNC(=N)N)NC(=O)[C@@H]1CSSC[C@H](NC(=O)[C@@H](N)CC(N)=O)C(=O)N1)C(=O)N[C@H]1CSSC[C@@H](C(N)=O)NC1=O` (HELM PEPTIDE1{N.C.C.R.A.Q.I.C.C.[am]}$PEPTIDE1,PEPTIDE1,2:R3-3:R3|PEPTIDE1,PEPTIDE1,8:R3-9:R3$$$V2.0): the Ki is 406 nM.

As to `CC[C@H](C)[C@@H]1NC(=O)[C@H](CCC(N)=O)NC(=O)[C@H](CCCNC(=N)N)NC(=O)[C@H](CCCNC(=N)N)NC(=O)[C@@H]2CSSC[C@@H](C(N)=O)NC(=O)[C@H](CSSC[C@H](NC(=O)[C@@H](N)CC(N)=O)C(=O)N2)NC1=O` (HELM PEPTIDE1{N.C.C.R.R.Q.I.C.C.[am]}$PEPTIDE1,PEPTIDE1,2:R3-8:R3|PEPTIDE1,PEPTIDE1,3:R3-9:R3$$$V2.0), the inhibition constant (Ki) came out at 1470 nM. This Ki is about 3.6-fold higher than that of the compound before.

Consider `CC[C@H](C)[C@H](NC(=O)[C@H](CCC(N)=O)NC(=O)[C@H](CCCNC(=N)N)NC(=O)[C@H](CCCNC(N)=O)NC(=O)[C@@H]1CSSC[C@H](NC(=O)[C@@H](N)CC(N)=O)C(=O)N1)C(=O)N[C@H]1CSSC[C@@H](C(N)=O)NC1=O` (HELM PEPTIDE1{N.C.C.[Cit].R.Q.I.C.C.[am]}$PEPTIDE1,PEPTIDE1,2:R3-3:R3|PEPTIDE1,PEPTIDE1,8:R3-9:R3$$$V2.0), for which the inhibitory constant (Ki) was determined as 218 nM.

In the case of `C[C@H](NC(=O)[C@H](CCC(N)=O)NC(=O)[C@H](CCCNC(=N)N)NC(=O)[C@H](CCCNC(=N)N)NC(=O)[C@@H]1CSSC[C@H](NC(=O)[C@@H](N)CC(N)=O)C(=O)N1)C(=O)N[C@H]1CSSC[C@@H](C(N)=O)NC1=O` (HELM PEPTIDE1{N.C.C.R.R.Q.A.C.C.[am]}$PEPTIDE1,PEPTIDE1,2:R3-3:R3|PEPTIDE1,PEPTIDE1,8:R3-9:R3$$$V2.0), the Ki came out at 2450 nM.

Consider `N=C(N)NCCC[C@@H](NC(=O)Cc1cccc(Cl)c1)C(=O)N[C@H](CCCNC(=N)N)C(=O)N[C@@H](CCC(N)=O)C(=O)N[C@@H](CC1CCCCC1)C(=O)N[C@H]1CSSC[C@@H](C(N)=O)NC1=O`, for which the affinity corresponds to a Ki of 2.1 nM.

`N=C(N)NCCC[C@@H](NC(=O)Cc1ccc(F)cc1)C(=O)N[C@H](CCCNC(=N)N)C(=O)N[C@@H](CCC(N)=O)C(=O)N[C@@H](CC1CCCCC1)C(=O)N[C@H]1CSSC[C@@H](C(N)=O)NC1=O` had a Ki of 1.2 nM.

For `N=C(N)NCCC[C@@H](NC(=O)[C@@H](CCCNC(=N)N)NC(=O)[C@@H]1CCCN1C(=O)c1ccccc1)C(=O)N[C@@H](CCC(N)=O)C(=O)N[C@@H](CC1CCCCC1)C(=O)N1C[C@@H]2C[C@H]1C(=O)N[C@H](C(N)=O)CSS2`, affinity was put at a Ki of 786 nM.

As for `CC[C@H](C)[C@H](NC(=O)[C@H](CCC(N)=O)NC(=O)[C@H](CCCNC(=N)N)NC(=O)[C@H](Cc1c[nH]cn1)NC(=O)[C@@H]1CSSC[C@H](NC(=O)[C@@H](N)CC(N)=O)C(=O)N1)C(=O)N[C@H]1CSSC[C@@H](C(N)=O)NC1=O` (HELM PEPTIDE1{N.C.C.H.R.Q.I.C.C.[am]}$PEPTIDE1,PEPTIDE1,2:R3-3:R3|PEPTIDE1,PEPTIDE1,8:R3-9:R3$$$V2.0), the Ki is 137 nM.

`CC[C@H](C)[C@H](NC(=O)[C@H](CCC(N)=O)NC(=O)[C@H](Cc1c[nH]cn1)NC(=O)[C@H](CCCNC(=N)N)NC(=O)[C@@H]1CSSC[C@H](NC(=O)[C@@H](N)CC(N)=O)C(=O)N1)C(=O)N[C@H]1CSSC[C@@H](C(N)=O)NC1=O` (HELM PEPTIDE1{N.C.C.R.H.Q.I.C.C.[am]}$PEPTIDE1,PEPTIDE1,2:R3-3:R3|PEPTIDE1,PEPTIDE1,8:R3-9:R3$$$V2.0) returned a Ki of 85 nM.

As to `CC[C@H](C)[C@H](NC(=O)[C@H](CCC(N)=O)NC(=O)[C@H](CCCNC(=N)N)NC(=O)[C@H](C)NC(=O)[C@@H]1CSSC[C@H](NC(=O)[C@@H](N)CC(N)=O)C(=O)N1)C(=O)N[C@H]1CSSC[C@@H](C(N)=O)NC1=O` (HELM PEPTIDE1{N.C.C.A.R.Q.I.C.C.[am]}$PEPTIDE1,PEPTIDE1,2:R3-3:R3|PEPTIDE1,PEPTIDE1,8:R3-9:R3$$$V2.0), the Ki was 170 nM.

Compound `N=C(N)NCCC[C@@H](NC(=O)c1ccc(F)cc1)C(=O)N[C@H](CCCNC(=N)N)C(=O)N[C@@H](CCC(N)=O)C(=O)N[C@@H](CC1CCCCC1)C(=O)N[C@H]1CSSC[C@@H](C(N)=O)NC1=O` displayed a Ki of 5.4 nM.

Take `N=C(N)NCCC[C@@H](NC(=O)[C@@H](CCCNC(=N)N)NC(=O)[C@@H]1CCCN1C(=O)c1ccccc1)C(=O)N[C@@H](Cc1ccccc1)C(=O)N[C@@H](CC1CCCCC1)C(=O)N[C@H]1CSSC[C@@H](C(N)=O)NC1=O`: the affinity, expressed as Ki, was 0.59 nM. This Ki lies about 9.2-fold lower than the previous one.

With `N=C(N)NCCC[C@@H](NC(=O)Cc1cccc(Br)c1)C(=O)N[C@H](CCCNC(=N)N)C(=O)N[C@@H](CCC(N)=O)C(=O)N[C@@H](CC1CCCCC1)C(=O)N[C@H]1CSSC[C@@H](C(N)=O)NC1=O`, the affinity, expressed as Ki, was 1.2 nM.

With `N=C(N)NCCC[C@@H](NC(=O)[C@@H](CCCNC(=N)N)NC(=O)[C@@H]1CCCN1C(=O)c1ccccc1)C(=O)N[C@@H](CO)C(=O)N[C@@H](CC1CCCCC1)C(=O)N[C@H]1CSSC[C@@H](C(N)=O)NC1=O`, the inhibition constant (Ki) amounted to 0.42 nM. Against the preceding compound, the Ki is about 2.9-fold lower.

Compound `CC[C@H](C)[C@H](NC(=O)[C@H](CCCN=C(N)N)NC(=O)[C@H](CCCN=C(N)N)NC(=O)[C@H](CC(C)C)NC(=O)[C@H](Cc1ccccc1)NC(=O)CNC(=O)CNC(=O)[C@@H](N)Cc1ccc(O)cc1)C(=O)N[C@@H](CCCN=C(N)N)C(=O)N1CCC[C@H]1C(=O)N[C@@H](CCCCN)C(=O)N[C@@H](CC(C)C)C(=O)N[C@@H](CCCCN)C(N)=O` returned an inhibition constant (Ki) of 0.4 nM.

In turn, `CC[C@H](C)[C@@H]1NC(=O)[C@H](CCC(N)=O)NC(=O)[C@H](CCCNC(=N)N)NC(=O)[C@H](CCCNC(=N)N)NC(=O)[C@@H]2CSSC[C@H](NC1=O)C(=O)N[C@H](C(N)=O)CSSC[C@H](NC(=O)[C@@H](N)CC(N)=O)C(=O)N2` (HELM PEPTIDE1{N.C.C.R.R.Q.I.C.C.[am]}$PEPTIDE1,PEPTIDE1,2:R3-9:R3|PEPTIDE1,PEPTIDE1,3:R3-8:R3$$$V2.0) showed a Ki of 580 nM.

As to `CC[C@H](C)[C@H](NC(=O)[C@H](CCC(N)=O)NC(=O)[C@H](CCCCN)NC(=O)[C@H](CCCNC(=N)N)NC(=O)[C@@H]1CSSC[C@H](NC(=O)[C@@H](N)CC(N)=O)C(=O)N1)C(=O)N[C@H]1CSSC[C@@H](C(N)=O)NC1=O` (HELM PEPTIDE1{N.C.C.R.K.Q.I.C.C.[am]}$PEPTIDE1,PEPTIDE1,2:R3-3:R3|PEPTIDE1,PEPTIDE1,8:R3-9:R3$$$V2.0), the affinity, expressed as Ki, was 208 nM.

The compound `N=C(N)NCCC[C@@H](NC(=O)[C@@H](CCCNC(=N)N)NC(=O)[C@@H]1CCCN1C(=O)c1ccc([N+](=O)[O-])cc1)C(=O)N[C@@H](CCC(N)=O)C(=O)N[C@@H](CS)C(=O)N[C@@H](CC1CCCCC1)C(=O)N[C@H]1CSSC[C@@H](C(N)=O)NC1=O` yielded a Ki of 2.2 nM.

On to `CC[C@H](C)[C@H](NC(=O)[C@H](C)NC(=O)[C@H](CCCNC(=N)N)NC(=O)[C@H](CCCNC(=N)N)NC(=O)[C@@H]1CSSC[C@H](NC(=O)[C@@H](N)CC(N)=O)C(=O)N1)C(=O)N[C@H]1CSSC[C@@H](C(N)=O)NC1=O` (HELM PEPTIDE1{N.C.C.R.R.A.I.C.C.[am]}$PEPTIDE1,PEPTIDE1,2:R3-3:R3|PEPTIDE1,PEPTIDE1,8:R3-9:R3$$$V2.0), for which the affinity corresponds to a Ki of 133 nM.

Regarding `CC[C@H](C)[C@H](NC(=O)[C@H](CCC(N)=O)NC(=O)[C@H](CCCNC(=N)N)NC(=O)[C@H](CCCNC(=N)N)NC(=O)[C@@H]1CSSC[C@H](NC(=O)[C@@H](N)CC(N)=O)C(=O)N1)C(N)=O` (HELM PEPTIDE1{N.C.C.R.R.Q.I.[am]}$PEPTIDE1,PEPTIDE1,2:R3-3:R3$$$V2.0), the affinity corresponds to a Ki of 14700 nM.

Take `N=C(N)NCCC[C@@H](NC(=O)[C@@H](CCCNC(=N)N)NC(=O)[C@@H]1CCCN1C(=O)c1ccccc1)C(=O)N[C@@H](CCC(N)=O)C(=O)N[C@@H](CC1CCCCC1)C(N)=O`: the inhibitory constant (Ki) stood at 22500 nM.

Regarding `N=C(N)NCCC[C@@H](NC(=O)[C@@H](CCCNC(=N)N)NC(=O)[C@@H]1CCCN1C(=O)c1ccccc1)C(=O)N[C@@H](CCCCN)C(=O)N[C@@H](CC1CCCCC1)C(=O)N[C@H]1CSSC[C@@H](C(N)=O)NC1=O`, the affinity corresponds to a Ki of 0.59 nM.

The compound `N=C(N)NCCC[C@@H](NC(=O)[C@@H](CCCNC(=N)N)NC(=O)[C@@H]1CCCN1C(=O)c1ccccc1)C(=O)N[C@@H](CCC(N)=O)C(=O)N[C@@H](CC1CCCCC1)C(=O)N[C@H]1CSSC[C@@H](C(=O)O)NC1=O` gave a Ki of 2140 nM.
